Experimental findings from PubChem BioAssay are described below.

Assay [1] in a line: inhibitors of TNFa-induced NFkB p65 translocation, primary screen, imaging, HUVEC, MLSMR starter and 10KST1 sets (AID 438;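 active = inhibition above 20% together with a positive visual image hit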;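 also: compound added about 3h40 before a 20 min TNFalpha stimulation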;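 as to inhibition: signal is the nuclear over cytoplasmic p65 intensity ratio per well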). As to conditions: HUVEC TNFa-induced p65 nuclear translocation; cell count: measured here: nuclei count (cytotoxicity indicator), at 2.08 µM; inhibition: at 2 µM, stronger effect = higher value, 0% TNFa-plus-vehicle, 100% no-TNFa wells.
The nature of assay [2]: endothelial E-selectin expression blockers – imaging, HUVEC, immunofluorescence, MLSMR starter and 10KST1 sets, primary screen (AID 487;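 active = visually confirmed hit in the image check and inhibition above 20%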;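 as to inhibition: signal is fraction of cell area covered by stained E-selectin grains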;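 as to nuclei count: 100% = median nuclei count of all wells on the same plate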). The note with it: HUVEC TNFalpha-induced E-selectin immunofluorescence imaging, at 2 µM; inhibition: stronger effect = higher value; nuclei count: measured here: cell number, toxicity.
Assay [3] is described as follows: Primary imaging screen for DUSP6 inhibitors that restore phospho-Erk in transfected HeLa cells, chemical complementation (AID 609;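 active = compounds giving at least 50% inhibition in the cell-based MKP-3 phosphatase rescue imaging test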;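 as to inhibition: phospho-Erk level distribution per well compared with pooled transfected vehicle control wells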). The note with it: HeLa MKP-3 transfected, phospho-Erk imaging KS statistic, at 10 µM, cells stimulated with TPA for 15 min.
The target of assay [4] is Dual specificity protein phosphatase 6 (Homo sapiens) (UniProt Q16828). Described as above. As to conditions: HeLa MKP-3 transfected, phospho-Erk imaging KS statistic; at 10 µM; stronger effect = higher value; cells stimulated with TPA for 15 min.
Sequence of Dual specificity protein phosphatase 6 (Homo sapiens) (Q16828 whole entry, looked up): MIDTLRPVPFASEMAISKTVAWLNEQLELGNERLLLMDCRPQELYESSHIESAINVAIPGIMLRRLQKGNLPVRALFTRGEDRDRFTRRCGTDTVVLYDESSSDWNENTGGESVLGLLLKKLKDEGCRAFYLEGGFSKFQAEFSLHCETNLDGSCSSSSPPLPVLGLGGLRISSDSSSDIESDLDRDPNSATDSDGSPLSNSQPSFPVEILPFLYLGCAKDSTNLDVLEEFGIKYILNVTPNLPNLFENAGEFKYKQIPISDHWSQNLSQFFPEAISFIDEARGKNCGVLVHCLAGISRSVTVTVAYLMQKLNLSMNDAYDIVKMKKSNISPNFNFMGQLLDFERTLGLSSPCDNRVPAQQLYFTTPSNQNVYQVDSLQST
In assay [5] the target is Voltage-gated potassium channel subunit beta-2 (Rattus norvegicus) (UniProt P62483). The assay is described as follows: inhibitors of rat Kvbeta2 reductase activity – biochemical, NADPH fluorescence, primary screen (AID 622).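 Also: slope of raw intensity against log time taken from 70 to 1610 s.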 As to conditions: recombinant KvBeta, 4-cyanobenzaldehyde reduction, at 10 µM, stronger effect = higher value.
Sequence of Voltage-gated potassium channel subunit beta-2 (Rattus norvegicus) (P62483 whole entry, looked up): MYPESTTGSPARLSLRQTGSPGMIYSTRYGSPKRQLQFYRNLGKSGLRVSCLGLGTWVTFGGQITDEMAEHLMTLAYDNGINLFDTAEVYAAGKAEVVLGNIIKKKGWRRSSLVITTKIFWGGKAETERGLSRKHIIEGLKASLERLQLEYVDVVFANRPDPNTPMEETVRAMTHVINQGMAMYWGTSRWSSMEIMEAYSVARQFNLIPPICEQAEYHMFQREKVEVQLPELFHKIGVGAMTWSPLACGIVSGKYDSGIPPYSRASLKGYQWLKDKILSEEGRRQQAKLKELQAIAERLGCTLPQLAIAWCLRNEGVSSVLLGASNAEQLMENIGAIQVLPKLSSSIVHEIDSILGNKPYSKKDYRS
Assay [6] has the same target. The assay is described as follows: enhancers of rat Kvbeta2 NADPH turnover – biochemical, NADPH fluorescence, primary screen (AID 623;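 active = NADPH fluorescence slope more negative than the mean of all samples by about 3 SD, 99.7% confidence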;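 also: fluorescence intensity change per second fitted from 20 to 320 s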). The note with it: Recombinant KvBeta, NADPH fluorescence decrease slope, 10 min; at 10 µM; stronger effect = lower value.
Assay [7] has as its target Muscarinic acetylcholine receptor M4 (Homo sapiens) (UniProt P08173). Description: M4-linked GIRK flux change, two-sided – cell-based, HEK293 M4/GIRK, thallium flux, BTC-AM, M4 allosteric agonist project, primary screen (AID 625;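 active = fluorescence slope after compound addition differing from the mean of all tested samples at 99.7% confidence, mostly higher but some lower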;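 also: thallium influx through GIRK channels coupled to M4 in HEK293 cells with BTC-AM dye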). The note with it: at 10 µM, actives lie on both sides. The procedure, abridged: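 assay system = HEK293 cells with M4 receptor and GIRK channels | medium = pH 7.3 thallium assay buffer | doses = 10 µM final, single point | timing = cells overnight at 37 °C, BTC-AM loading 1 h, reads 2 min total | signal = BTC-AM fluorescence, 1 Hz kinetic reads | read-out = post-addition slope, 15–24 s, of baseline-normalized fluorescence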

The nature of assay [8]: inhibitors of larval lipid processing in zebrafish, primary screen, whole organism, PED6 fluorescence, gall bladder and intestine (AID 686;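 active = a full or partial loss of lipid-probe fluorescence in the fish gall bladder, intestine or both, judged by eye; inactive = no fluorescence loss, or compound toxic to the fish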;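 also: larvae 5 to 7 days old with five fish per well; signal comes from phospholipase A2 cleavage of quenched PED6 carried via bile; overnight exposure to compound and PED6 before scoring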). As to conditions: Zebrafish larvae PED6 lipid processing, fluorescence scoring; screened at 20 µM (by protocol). The procedure, abridged: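 Also added: quenched phospholipase substrate PED6, 100 nM final, ingested by larvae; System: zebrafish larvae, 5-7 d; Quantity: 5 larvae per well; Compound: 20 µM single dose; Schedule: overnight compound and PED6 incubation; Read-out: visual per-well fluorescence inhibition score; Measured by: By-eye fluorescence microscopy; Medium: E3.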

A short description of assay [9]: loss of swimming-algae plug formation – whole organism, Chlamydomonas reinhardtii, WT vs cilia-less mutant, absorbance, 96-well, primary screen (AID 463189;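 active = inhibition at or above 50% relative to wild type and mutant plate controls; inactive = inhibition below 50%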;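 also: 0% = wild type cc124 cells in DMSO and 100% = ciliumless bld1 mutant cells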). As to conditions: Chlamydomonas reinhardtii gravitaxis, OD600 absorbance, 2 days; at 10 µM; stronger effect = higher value.
Setting [10] is: measured here: cell density z-score.
The mark [11] stands for this setting: measured here: nuclear c-Myc green intensity z-score.
The mark [12] stands for this setting: measured here: nuclear pErk red intensity z-score, stronger effect = higher value.

Molecules are shown by their SMILES. Activity calls are given as the source filed them.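 The calls were made as follows, unless noted: active = fluorescence slope higher than the sample average by over 3 SD (cut at about -0.22 in these data, passing the limit was not always enough); inactive = the rest.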

Sequence of Muscarinic acetylcholine receptor M4 (Homo sapiens) (P08173 whole entry, looked up): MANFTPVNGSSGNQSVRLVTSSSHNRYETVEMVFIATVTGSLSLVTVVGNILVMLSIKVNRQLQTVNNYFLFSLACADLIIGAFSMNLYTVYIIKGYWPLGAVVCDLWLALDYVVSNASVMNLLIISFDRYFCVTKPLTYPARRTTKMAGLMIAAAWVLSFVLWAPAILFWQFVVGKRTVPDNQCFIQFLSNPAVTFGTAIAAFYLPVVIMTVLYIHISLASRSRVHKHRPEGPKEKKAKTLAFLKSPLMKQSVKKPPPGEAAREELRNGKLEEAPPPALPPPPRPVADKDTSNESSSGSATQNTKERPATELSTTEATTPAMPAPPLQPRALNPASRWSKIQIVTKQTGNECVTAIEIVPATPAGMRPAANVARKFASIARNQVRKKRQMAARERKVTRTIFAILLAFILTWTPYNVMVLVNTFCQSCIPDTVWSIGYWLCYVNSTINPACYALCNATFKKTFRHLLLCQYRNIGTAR

With `CC1(C)Cc2nc3sc4c(N(CCO)CCO)ncnc4c3cc2CO1`, in assay [1], the cell count was 383. Also, the inhibition was -7.2% (inactive) in assay [1], 7.7% (inactive) in assay [2], -4.59% (inactive) in [4] and 36.1% (inactive) in [9]. In assay [2], this compound displayed a nuclei count of 82.1%. Besides, the z-score was -1.35 in assay [3] (setting [10]), 0.534 in assay [3] (setting [11]) and 1.17 in assay [3] (setting [12]). Further, the fluorescence slope in assay [5] was -0.474 (inactive); in [7] it was 0.00508 (inactive). The NADPH fluorescence slope in assay [6] is -1.1e-05 (inactive). Also, the compound was called inactive in [8].

Turning to `CCCc1cc(Nc2c(C)n(C)n(-c3ccccc3)c2=O)n2c(nc3ccccc32)c1C#N`, in assay [1], the cell count was found to be 336. The inhibition in assay [1] is -3.4% (inactive); in assay [2] it was -170% (inactive); in assay [4], -6.59% (inactive); in [9] it was 0.457% (inactive). In assay [2], the nuclei count was 134%. Moreover, the z-score in assay [3] (setting [10]) was -1.08; in [3] (setting [11]), 0.689; in [3] (setting [12]), -0.99. Besides, the fluorescence slope is -0.48 (inactive) in assay [5] and 0.00467 (inactive) in assay [7]. In addition, the NADPH fluorescence slope in assay [6] was -2.2e-05 (inactive). In addition, in assay [8], the outcome was inactive.

Regarding `Cc1c(C)[n+](=O)c2c(n1[O-])CCC2`, the cell count in assay [1] was found to be 529. The inhibition in [1] is -2% (inactive); in [2], -51.7% (inactive); in assay [4], 13.9% (inactive); in [9] it was 38.1% (inactive). This compound registered a nuclei count in [2] of 103%. For the same compound, the results for the z-score in assay [3] (setting [10]), in [3] (setting [11]) and in [3] (setting [12]) were -0.661, -0.154 and 0.608, respectively. Besides, the fluorescence slope in assay [5] is -0.343 (inactive); in assay [7] it was 0.00544 (inactive). In addition, the NADPH fluorescence slope in assay [6] was -2.3e-05 (inactive). Moreover, the call in assay [8] was inactive.

For the compound `Cc1nnc(N2CCOCC2)c2ccccc12`, the cell count in [1] came to 590. Also, the inhibition is -0.6% (inactive) in assay [1], -63.6% (inactive) in [2], 1.63% (inactive) in assay [4] and 14.9% (inactive) in assay [9]. Besides, the nuclei count in [2] was found to be 148%. Moreover, the values for the z-score in [3] (setting [10]), in [3] (setting [11]) and in assay [3] (setting [12]) were 0.561, 0.102 and -1.27, respectively. The values for the fluorescence slope in assay [5] and in [7] were -0.472 (inactive) and 0.00562 (inactive), respectively. Further, in assay [6], the NADPH fluorescence slope is -0.000134 (inactive). Besides, the compound was classed as inactive in assay [8].

On to `CC1(C)Cc2[nH]c(=O)c(C#N)cc2CS1`, for which the cell count in [1] is 595. In addition, the inhibition in assay [1] is -11.1% (inactive); in [2], -93.7% (inactive); in [4] it was -0.233% (inactive); in [9], 3.23% (inactive). In addition, the nuclei count in assay [2] amounted to 149%. Moreover, the z-score was 0.698 in [3] (setting [10]), -0.413 in [3] (setting [11]) and 1.37 in assay [3] (setting [12]). Also, the values for the fluorescence slope in assay [5] and in assay [7] were -0.435 (inactive) and 0.00467 (inactive), respectively. Besides, the NADPH fluorescence slope in assay [6] is -0.000124 (inactive). In assay [8], the call was inactive.

As for `CN(C)c1nc(OCCNC(=O)Nc2ccccc2)nc(N(C)C)n1`, the cell count in assay [1] came out at 519. Further, the inhibition is -7.6% (inactive) in assay [1], -47.8% (inactive) in assay [2], 5.42% (inactive) in [4] and 36.3% (inactive) in [9]. The nuclei count in assay [2] is 104%. The z-score in assay [3] (setting [10]) was 0.724; in assay [3] (setting [11]) it was -0.537; in [3] (setting [12]) it was -0.187. The fluorescence slope is -0.522 (inactive) in assay [5] and 0.00455 (inactive) in [7]. The NADPH fluorescence slope in assay [6] is 5.3e-05 (inactive). In assay [8], the compound was called inactive.

For `CCOC(=O)NC(Nc1sc2c(c1C(N)=O)CCCC2)(C(=O)OCC)C(F)(F)F` (centres undefined), the cell count in assay [1] is 707. For the same compound, the inhibition in assay [1] is -5.7% (inactive); in [2], -51.4% (inactive); in assay [4] it was 16.5% (inactive); in assay [9], 1.44% (inactive). In assay [2], this compound showed a nuclei count of 144%. The z-score was 0.203 in [3] (setting [10]), -0.663 in [3] (setting [11]) and 1.92 in [3] (setting [12]). For the same compound, the fluorescence slope is -0.448 (inactive) in assay [5] and 0.00659 (inactive) in assay [7]. In addition, the NADPH fluorescence slope in [6] was -1.9e-05 (inactive). Also, the compound was called inactive in assay [8].

For `CC(C)CN1C(=O)c2ccc(C(=O)Nc3ccccn3)cc2C1=O`, the cell count in assay [1] was determined as 669. Further, the inhibition was -5.4% (inactive) in assay [1], 50% (inactive) in assay [2], -11.4% (inactive) in assay [4] and -7.05% (inactive) in assay [9]. In [2], this compound displayed a nuclei count of 136%. Besides, the z-score in assay [3] (setting [10]) is -1.42; in [3] (setting [11]) it was 1.32; in assay [3] (setting [12]) it was -0.345. Further, the results for the fluorescence slope in [5] and in assay [7] were -0.495 (inactive) and 0.00831 (inactive), respectively. Moreover, in [6], the NADPH fluorescence slope was -4.7e-05 (inactive). In assay [8], the compound was called inactive.

Regarding `Cn1c(=O)n(CC(=O)Nc2ccccc2)c2ccccc21`, in assay [1], the cell count turned out to be 382. Further, the inhibition in assay [1] is -4.5% (inactive); in assay [2], -15.2% (inactive); in assay [4], 22.3% (inactive); in assay [9], -5.61% (inactive). The nuclei count in assay [2] is 152%. Besides, the z-score in assay [3] (setting [10]) was -0.194; in [3] (setting [11]) it was 0.676; in assay [3] (setting [12]) it was -0.438. Also, the values for the fluorescence slope in assay [5] and in [7] were -0.453 (inactive) and 0.0039 (inactive), respectively. Also, the NADPH fluorescence slope in assay [6] is -0.000119 (inactive). For the same compound, the outcome in assay [8] was inactive.

Regarding `O=C(Oc1oc(-c2ccco2)nc1C=Nc1ccccc1)c1ccco1`, in assay [1], the cell count turned out to be 504. The inhibition in assay [1] is 15% (inactive); in assay [2], -2% (inactive); in assay [4], 22.1% (inactive); in assay [9], 38.4% (inactive). In assay [2], this compound had a nuclei count of 108%. The z-score was -2.44 in assay [3] (setting [10]), 1.67 in assay [3] (setting [11]) and -0.418 in [3] (setting [12]). Moreover, the values for the fluorescence slope in assay [5] and in assay [7] were -0.504 (inactive) and 0.0053 (inactive), respectively. Further, the NADPH fluorescence slope in [6] is -3.8e-05 (inactive). Besides, the outcome in [8] was inactive.

As for `COc1cc(C2Nc3cccc4cccc(c34)N2)cc(OC)c1OC(C)=O`, the cell count in assay [1] came out at 498. The inhibition is -3.5% (inactive) in assay [1], -2.1% (inactive) in [2], -2.59% (inactive) in assay [4] and 17.1% (inactive) in assay [9]. The same compound yielded a nuclei count in assay [2] of 85.3%. Besides, the values for the z-score in assay [3] (setting [10]), in [3] (setting [11]) and in [3] (setting [12]) were 0.65, -1.19 and 0.407, respectively. Also, the fluorescence slope was -0.474 (inactive) in assay [5] and 0.00327 (inactive) in [7]. Moreover, the NADPH fluorescence slope in assay [6] is 7.8e-06 (inactive). The compound was classed as inactive in assay [8].

Consider `CCCOc1ccc(C2/C(=C(/O)c3ccccc3)C(=O)C(=O)N2CCCN(C)C)cc1OC` (centres undefined), for which the cell count in assay [1] was 399. For the same compound, the inhibition is -2.9% (inactive) in assay [1], -92.3% (inactive) in [2], 18.2% (inactive) in assay [4] and 26.4% (inactive) in [9]. In [2], this compound returned a nuclei count of 157%. Besides, the values for the z-score in assay [3] (setting [10]), in [3] (setting [11]) and in [3] (setting [12]) were 0.261, -0.731 and -0.508, respectively. In addition, the fluorescence slope in assay [5] is -0.463 (inactive); in assay [7], 0.00492 (inactive). Moreover, the NADPH fluorescence slope in [6] is -0.000127 (inactive). Also, the compound was called inactive in assay [8].

As for `Cc1cccc(-c2nnc3n2N=C(c2ccccc2)CS3)c1`, the cell count in assay [1] was 713. In addition, the inhibition is 6.8% (inactive) in assay [1], -55.5% (inactive) in assay [2], 16.8% (inactive) in [4] and 44.7% (inactive) in assay [9]. For the same compound, the nuclei count in assay [2] came out at 169%. Besides, the z-score in assay [3] (setting [10]) was 0.462; in [3] (setting [11]) it was -0.93; in [3] (setting [12]) it was 1.32. Besides, the fluorescence slope in assay [5] was -0.415 (inactive); in assay [7] it was 0.00492 (inactive). Further, the NADPH fluorescence slope in assay [6] is -6.7e-05 (inactive). The call in [8] was inactive.
